According to ChEMBL document CHEMBL4819027, “Design, synthesis and biological evaluation of novel 2-(4-(1H-indazol-6-yl)-1H-pyrazol-1-yl)acetamide derivatives as potent VEGFR-2 inhibitors” (Eur J Med Chem, 2021):
Active and inactive are the calls of the source. The rule behind the calls is not given here.

How the values were obtained:
[1] = target: T1, Vascular endothelial growth factor receptor 2 (Homo sapiens, UniProt P35968); assay: Inhibition of VEGFR2 (unknown origin) incubated for 10 mins followed by kinase substrate addition and measured after 30 mins by caliper mobility shift assay
T1 sequence (P35968 whole entry): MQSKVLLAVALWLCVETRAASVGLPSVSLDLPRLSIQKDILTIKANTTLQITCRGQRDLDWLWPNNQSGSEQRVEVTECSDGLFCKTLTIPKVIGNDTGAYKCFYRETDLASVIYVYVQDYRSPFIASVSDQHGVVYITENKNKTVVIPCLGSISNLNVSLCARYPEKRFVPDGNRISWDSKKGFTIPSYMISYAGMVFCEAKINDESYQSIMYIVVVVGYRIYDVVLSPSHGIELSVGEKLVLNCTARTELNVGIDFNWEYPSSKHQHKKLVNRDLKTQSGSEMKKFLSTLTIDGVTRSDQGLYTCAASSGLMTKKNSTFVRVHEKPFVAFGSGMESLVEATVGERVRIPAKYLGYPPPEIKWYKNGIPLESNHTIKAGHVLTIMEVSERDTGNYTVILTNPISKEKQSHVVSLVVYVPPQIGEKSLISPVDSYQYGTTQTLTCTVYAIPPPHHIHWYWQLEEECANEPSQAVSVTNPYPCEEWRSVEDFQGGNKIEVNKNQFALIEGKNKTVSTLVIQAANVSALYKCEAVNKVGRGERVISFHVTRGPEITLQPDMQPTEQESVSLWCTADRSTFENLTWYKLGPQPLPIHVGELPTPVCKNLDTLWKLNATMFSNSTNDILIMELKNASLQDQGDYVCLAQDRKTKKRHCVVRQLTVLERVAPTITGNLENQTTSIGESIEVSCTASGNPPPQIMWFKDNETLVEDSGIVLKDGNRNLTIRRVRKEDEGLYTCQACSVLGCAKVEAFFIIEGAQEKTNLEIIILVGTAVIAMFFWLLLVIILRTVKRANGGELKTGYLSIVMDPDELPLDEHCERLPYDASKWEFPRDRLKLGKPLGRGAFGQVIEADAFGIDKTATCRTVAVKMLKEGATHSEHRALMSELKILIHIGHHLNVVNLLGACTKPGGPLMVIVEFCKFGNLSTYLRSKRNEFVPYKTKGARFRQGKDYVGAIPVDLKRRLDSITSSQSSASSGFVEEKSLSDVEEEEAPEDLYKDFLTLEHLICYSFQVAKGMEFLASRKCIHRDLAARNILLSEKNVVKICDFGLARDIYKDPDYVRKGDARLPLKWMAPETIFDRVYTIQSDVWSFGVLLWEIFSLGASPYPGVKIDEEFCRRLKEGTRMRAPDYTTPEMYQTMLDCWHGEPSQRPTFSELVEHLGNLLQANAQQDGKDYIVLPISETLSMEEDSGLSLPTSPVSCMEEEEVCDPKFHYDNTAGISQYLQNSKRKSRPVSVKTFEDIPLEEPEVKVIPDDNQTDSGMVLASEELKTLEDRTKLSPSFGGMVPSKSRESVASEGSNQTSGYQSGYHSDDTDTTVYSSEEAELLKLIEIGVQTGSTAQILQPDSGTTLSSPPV

A549 = assay: Antiproliferative activity against human A549 cells assessed as cell growth inhibition after 72 hrs by MTT assay; type: functional, cell-based; settings: A549, 72 h
In short: (§1)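 Log-phase cells were seeded at 5 × 10³ per well and attached 24 h. HT-29 and GES-1 were grown in DMEM-based medium, A549/HepG2/HGC-27 in RPMI-1640, HUVEC in ECM with ECGS; all media had 10% FBS. Cells were exposed to graded compound concentrations for 72 h at 37 °C. MTT (5 mg/mL stock) was added for 4 h, formazan dissolved in DMSO, and A490 read. IC50 was obtained by nonlinear sigmoidal regression; mean ± S.E. of three experiments.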

HGC-27 [2] = assay: Antiproliferative activity against human HGC-27 cells assessed as cell growth inhibition after 72 hrs by MTT assay; type: functional, cell-based; settings: HGC-27, 72 h; in short: as §1
HGC-27 [3] = assay: Inhibition of colony formation in human HGC-27 cells after 12 days by crystal violet staining based assay; type: functional, cell-based; settings: dose 0.1-1 µM, time 12.0 day
In short: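 HGC-27 cells (500/well, 6-well plates) attached 24 h at 37 °C, then kept 12 days in medium with compound (0.1, 0.5, 1 µM), 0.1% DMSO vehicle or 5 µM sorafenib. Washed with cold PBS, methanol-fixed, stained 0.1% crystal violet 30 min; colonies >50 cells photographed and counted.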

HGC-27 [4] = assay: Inhibition of cell migration at human HGC-27 cells in 0.1 to 1 uM measured up to 24 hrs by microscopic based wound healing assay; type: functional; settings: dose 0.1-1 µM, time hrs <=24, TDE = time-dependent effect
In short: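 HGC-27 grown to 80–90% confluence in 6-well plates, serum-starved 12 h, scratched with 200 µL tip (~1 mm lane). Washed, then given complete medium alone or with compound (0.1, 0.5, 1 µM) or sorafenib positive control. Imaged by inverted microscope at 0, 6 and 24 h; relative scratch closure quantified; mean ± SD, three independent experiments.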

HGC-27 [5] = assay: Antimigratory activity against human HGC-27 cells assessed as relative closure of scratches at 0.5 uM measured after 6 hrs by scratch wound healing assay relative to control; type: functional
In short: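 HGC-27 monolayers at 80–90% confluence were serum-starved 12 h, then scratched to give 1 mm lanes. After a PBS wash, cells received complete medium with or without compound (0.1, 0.5, 1 μM). Wounds were imaged at 0, 6 and 24 h. Relative scratch closure was quantified against untreated control; mean ± SD of three experiments.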

HGC-27 [6] = assay: Antimigratory activity against human HGC-27 cells assessed as reduction in cell migration measured after 24 hrs by crystal violet staining microscopy based transwell migration assay; type: functional; settings: dose 0.1-1 µM
HGC-27 [7] = assay: Antimigratory activity against human HGC-27 cells assessed as number of migration cells at 1 uM measured after 24 hrs by transwell migration assay (reference value: 320); type: functional
HGC-27 [8] = assay: Up regulation of E-cadherin expression in human HGC-27 cells at 1 uM measured after 24 hrs by immunoblot analysis; type: functional, cell-based
In short: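 HGC-27 seeded 1.0×10^6 cells/dish in RPMI-1640/10% FBS; 24 h with compound (0.1, 0.5, 1 µM), 0.1% DMSO vehicle or sorafenib. RIPA lysates with PMSF/phosphatase inhibitor, BCA-normalized, 8–12% SDS-PAGE, nitrocellulose, milk block, primary antibodies overnight 4 °C, HRP secondaries, ECL; E-cadherin band densitometry; mean ± SD, three independent experiments.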

HGC-27 [9] = assay: Induction of apoptosis in human HGC-27 cells assessed as viable cells level at 0.5 uM incubated for 24 hrs by propidium iode and annexin V-FITC staining based flow cytometry (reference value: 96.0%); type: functional
In short: (§2)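 HGC-27 cells (1.0 × 10⁶ per 60 mm dish) were treated 24 h with 0.1% DMSO or compound (0.1, 0.5, 1 μM). Cells were stained with Annexin V-FITC in HEPES/NaCl/CaCl₂ binding buffer (pH 7.4) for 15 min at room temperature, then with PI for 10 min. About 10 000 events were acquired by flow cytometry to give viable, early apoptotic, late apoptotic and necrotic fractions.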

HGC-27 [10] = assay: Induction of apoptosis in human HGC-27 cells assessed as early apoptotic cells level at 1 uM incubated for 24 hrs by propidium iode and annexin V-FITC staining based flow cytometry (reference value: 1.48%); type: functional; in short: as §2
HGC-27 [11] = assay: Induction of apoptosis in human HGC-27 cells assessed as early apoptotic cells level at 0.1 uM incubated for 24 hrs by propidium iode and annexin V-FITC staining based flow cytometry (reference value: 1.48%); type: functional; in short: as §2
HGC-27 [12] = assay: Induction of apoptosis in human HGC-27 cells assessed as necrotic cells level at 1 uM incubated for 24 hrs by propidium iode and annexin V-FITC staining based flow cytometry (reference value: 1.64%); type: functional; in short: as §2
HGC-27 [13] = assay: Induction of intracellular ROS generation in human HGC-27cells incubated for 24 hrs by DCFH-DA staining-based flow cytometric analysis; type: functional, cell-based; settings: dose 0.1-1 µM
In short: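 HGC-27 cells (5.0 × 10⁵ per well) were treated 24 h with compound (0.1, 0.5, 1 μM) or 0.1% DMSO. Harvested cells were loaded with 10 μM DCFH-DA in PBS for 20 min at 37 °C. Green fluorescence intensity was measured by flow cytometry.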

HGC-27 [14] = assay: Induction of intracellular ROS generation in human HGC-27cells assessed as increase in fluorescence intensity at 0.5 uM incubated for 24 hrs by DCFH-DA staining-based flow cytometric analysis (reference value: 712); type: functional
[15] = target: T1, Vascular endothelial growth factor receptor 2; assay: Inhibition of VEGFR2 in human HGC-27 cells assessed as reduction in VEGFR-2 phosphorylation after 24 hrs by westernblot analysis; type: cell-based
In short: (§3)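 HGC-27 cells (1.0 × 10⁶ per 60 mm dish) were treated 24 h with 0.1% DMSO or compound (0.1, 0.5, 1 μM). RIPA lysates with phosphatase inhibitor were quantified by BCA and resolved on 8–12% SDS-PAGE onto nitrocellulose. Blots were probed for p-VEGFR-2 (Tyr1175), p-PI3K (Tyr607), p-AKT (Thr308) and p-mTOR (Ser2448), with ECL detection and densitometry; mean ± SEM.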

[16] = target: T1, Vascular endothelial growth factor receptor 2; assay: Inhibition of VEGFR2 in human HGC-27 cells assessed as downregulation of PI3K phosphorylation at Tyr607 at 0.1 to 1 uM after 24 hrs by Westernblot analysis; type: cell-based; settings: dose 0.1-1 µM; in short: as §3
[17] = target: T1, Vascular endothelial growth factor receptor 2; assay: Inhibition of VEGFR2 in human HGC-27 cells assessed as downregulation of Akt phosphorylation at […] at 0.1 to 1 uM after 24 hrs by Westernblot analysis; type: cell-based; settings: dose 0.1-1 µM; in short: as §3
[18] = target: T1, Vascular endothelial growth factor receptor 2; assay: Inhibition of VEGFR2 in human HGC-27 cells assessed as downregulation of mTOR phosphorylation at Ser2448 at 0.1 to 1 uM after 24 hrs by Westernblot analysis; type: cell-based; settings: dose 0.1-1 µM; in short: as §3
HGC-27 [19] = assay: Induction of apoptosis in human HGC-27 cells assessed as downregulation of Bcl-xl protein expression at incubated for 24 hrs by western blot analysis; settings: dose 0.1-1 µM

## CC(=O)Nc1n[nH]c2cc(-c3cnn(CC(=O)Nc4ccc(C)c(C(F)(F)F)c4)c3)ccc12
[1]
  IC50: 1.6 nM
A549
  IC50: 4310 nM
HGC-27 [2]
  IC50: 360 nM
HGC-27 [3]
  inhibition: Dose-Dependent Effect
HGC-27 [4]
  inhibition: Tde
HGC-27 [5]
  inhibition at 0.5 µM: 9.5%
HGC-27 [6]
  inhibition: Dose-Dependent Effect
HGC-27 [7]
  Activity: 22
HGC-27 [8]
  Activity: Dose-Dependent Effect
HGC-27 [9]
  Activity: 69.7%
HGC-27 [10]
  Activity: 11.8%
HGC-27 [11]
  Activity: 4.75%
HGC-27 [12]
  Activity: 9.59%
HGC-27 [13]
  Activity: Dose-Dependent Effect
HGC-27 [14]
  Flu intensity: 945
[15]
  inhibition: Dose-Dependent Effect
[16]
  inhibition: Active
[17]
  inhibition: Active
[18]
  inhibition: Active
HGC-27 [19]
  Activity: Dose-Dependent Effect
